Test results reported in publication PMC11471106 (Drug Design, Development and Therapy, 2024).

Test system: MCF-7 cells
Assay: Inhibition of [125I]I-AM uptake into MCF-7 cells by blocking agents
Format: cell-based
Conditions: blocking agent at 1 mm
Method in brief: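 Blocking uptake study in MCF-7 cells, cultured and given radiotracer as in the standard uptake assay (serum-free MEM + 0.2% BSA, 37 °C, gamma counting of lysate versus medium). Cells were treated separately with unlabelled parent compound, tamoxifen or 17β-estradiol, each at one stated concentration. Groups were compared by one-way ANOVA with Tukey's multiple comparison test.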

| Compound | effect on uptake of [125I]I-AM into MCF-7 cells |
| --- | --- |
| C[C@]12CC[C@@H]3c4ccc(O)cc4CC[C@H]3[C@@H]1CC[C@@H]2O [estradiol, 17 β -estradiol] | not inhibited |
| CC/C(=C(\c1ccccc1)c1ccc(OCCN(C)C)cc1)c1ccccc1 [tamoxifen] | significantly inhibited |
